From ChEMBL document CHEMBL1154706, “Novel substituted and fused pyrrolizine derivatives: synthesis, anti-inflammatory and ulcerogenecity studies” (Eur J Med Chem, 2010) come the findings set out here.

The subject of this series is Rattus norvegicus. The experiment in a line: Gastrointestinal toxicity in albino rat assessed ulcer index at 39.23 […], po. The format is organism-based. The following applies: in vivo. In outline:
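Adult albino rats of both sexes (120–150 g), five per group, fasted 20 h before dosing. Compounds given orally as a suspension in 1% Tween; controls received vehicle. Dosed on three consecutive days with fasting/feeding cycles, then killed on day 4. Stomach opened along the greater curvature and rinsed with saline. Red spots counted and severity scored 0–4. Ulcer index derived from % incidence/10, mean ulcer number and mean severity.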
Molecule `Cc1ccc(NC(=O)c2c(NC(=O)C(C)c3ccc(CC(C)C)cc3)c(C#N)c3n2CCC3)cc1` (racemic) registered a UI of 3.2. Under `O=C(O)CCc1nc(=O)c2c3n(c(C(=O)Nc4ccc(Cl)cc4)c2[nH]1)CCC3` stands 15.66. `O=C(O)/C=C\c1nc(=O)c2c3n(c(C(=O)Nc4ccccc4)c2[nH]1)CCC3` gave a UI of 17.46.

In the case of `CC(C)Cc1ccc(C(C)C(=O)Nc2c(C#N)c3n(c2C(=O)Nc2ccccc2)CCC3)cc1` (racemic), the UI was determined as 0. Under `CC(C(=O)Nc1c(C#N)c2n(c1C(=O)Nc1ccccc1)CCC2)c1cccc(C(=O)c2ccccc2)c1` (racemic) stands 0; under `CC(C(=O)Nc1c(C#N)c2n(c1C(=O)Nc1ccc(Cl)cc1)CCC2)c1cccc(C(=O)c2ccccc2)c1` (racemic), 3.6. The figure for `Cc1ccc(NC(=O)c2c3[nH]c(CCC(=O)O)nc(=O)c3c3n2CCC3)cc1` is 17.91; for `Cc1ccc(NC(=O)c2c3[nH]c(/C=C\C(=O)O)nc(=O)c3c3n2CCC3)cc1` it is 18.3.

As to `O=C(O)CCc1nc(=O)c2c3n(c(C(=O)Nc4ccccc4)c2[nH]1)CCC3`, the UI is reported as 16.66. Turning to `CC(C)Cc1ccc(C(C)C(=O)Nc2c(C#N)c3n(c2C(=O)Nc2ccc(Cl)cc2)CCC3)cc1` (racemic), the UI amounted to 0. Under `Cc1ccc(NC(=O)c2c(NC(=O)C(C)c3cccc(C(=O)c4ccccc4)c3)c(C#N)c3n2CCC3)cc1` (racemic) stands 3.6. Under `O=C(O)/C=C\c1nc(=O)c2c3n(c(C(=O)Nc4ccc(Cl)cc4)c2[nH]1)CCC3` stands 17.09; under `O=C(c1ccccc1)c1ccc2n1CCC2C(=O)O` (stereo not drawn) [KETOROLAC], 11.6.
